# Assay results from ChEMBL document CHEMBL3596197, “Synthesis, topoisomerase I and II inhibitory activity, cytotoxicity, and structure-activity relationship study of 2-phenyl- or hydroxylated 2-phenyl-4-aryl-5H-indeno[1,2-b]pyridines” (Bioorg Med Chem, 2015).
# Where a name gives a salt, the structure may show the parent alone.
# Columns and labels:
# HeLa = experiment: Cytotoxicity against human HeLa cells incubated from day 2 to day 4 by CCK8 assay; assay type: functional, cell-based
# Summary of the method: (§1)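 Cells seeded at 2~4 × 10^4 per well and grown overnight in medium with 10% FBS at 37 °C, 5% CO2. Day 2: FBS starvation 4 h, then medium with graded compound concentrations. Day 4: CCK-8 added for 4 h more, absorbance read at 450 nm. IC50 from four-parameter logistic fit. Mean ± S.D. of three experiments run in triplicate.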
# [1] = biological target: DNA topoisomerase 2-alpha (Homo sapiens) (UniProt P11388); experiment: Inhibition of human recombinant DNA topoisomerse 2 alpha using pBR322 as substrate assessed as inhibition of conversion of supercoiled pBR322 to relaxed form at 100 uM after 30 mins by ethidium bromide staining-based electrophoresis analysis
# Chain of DNA topoisomerase 2-alpha (Homo sapiens) (P11388 whole entry): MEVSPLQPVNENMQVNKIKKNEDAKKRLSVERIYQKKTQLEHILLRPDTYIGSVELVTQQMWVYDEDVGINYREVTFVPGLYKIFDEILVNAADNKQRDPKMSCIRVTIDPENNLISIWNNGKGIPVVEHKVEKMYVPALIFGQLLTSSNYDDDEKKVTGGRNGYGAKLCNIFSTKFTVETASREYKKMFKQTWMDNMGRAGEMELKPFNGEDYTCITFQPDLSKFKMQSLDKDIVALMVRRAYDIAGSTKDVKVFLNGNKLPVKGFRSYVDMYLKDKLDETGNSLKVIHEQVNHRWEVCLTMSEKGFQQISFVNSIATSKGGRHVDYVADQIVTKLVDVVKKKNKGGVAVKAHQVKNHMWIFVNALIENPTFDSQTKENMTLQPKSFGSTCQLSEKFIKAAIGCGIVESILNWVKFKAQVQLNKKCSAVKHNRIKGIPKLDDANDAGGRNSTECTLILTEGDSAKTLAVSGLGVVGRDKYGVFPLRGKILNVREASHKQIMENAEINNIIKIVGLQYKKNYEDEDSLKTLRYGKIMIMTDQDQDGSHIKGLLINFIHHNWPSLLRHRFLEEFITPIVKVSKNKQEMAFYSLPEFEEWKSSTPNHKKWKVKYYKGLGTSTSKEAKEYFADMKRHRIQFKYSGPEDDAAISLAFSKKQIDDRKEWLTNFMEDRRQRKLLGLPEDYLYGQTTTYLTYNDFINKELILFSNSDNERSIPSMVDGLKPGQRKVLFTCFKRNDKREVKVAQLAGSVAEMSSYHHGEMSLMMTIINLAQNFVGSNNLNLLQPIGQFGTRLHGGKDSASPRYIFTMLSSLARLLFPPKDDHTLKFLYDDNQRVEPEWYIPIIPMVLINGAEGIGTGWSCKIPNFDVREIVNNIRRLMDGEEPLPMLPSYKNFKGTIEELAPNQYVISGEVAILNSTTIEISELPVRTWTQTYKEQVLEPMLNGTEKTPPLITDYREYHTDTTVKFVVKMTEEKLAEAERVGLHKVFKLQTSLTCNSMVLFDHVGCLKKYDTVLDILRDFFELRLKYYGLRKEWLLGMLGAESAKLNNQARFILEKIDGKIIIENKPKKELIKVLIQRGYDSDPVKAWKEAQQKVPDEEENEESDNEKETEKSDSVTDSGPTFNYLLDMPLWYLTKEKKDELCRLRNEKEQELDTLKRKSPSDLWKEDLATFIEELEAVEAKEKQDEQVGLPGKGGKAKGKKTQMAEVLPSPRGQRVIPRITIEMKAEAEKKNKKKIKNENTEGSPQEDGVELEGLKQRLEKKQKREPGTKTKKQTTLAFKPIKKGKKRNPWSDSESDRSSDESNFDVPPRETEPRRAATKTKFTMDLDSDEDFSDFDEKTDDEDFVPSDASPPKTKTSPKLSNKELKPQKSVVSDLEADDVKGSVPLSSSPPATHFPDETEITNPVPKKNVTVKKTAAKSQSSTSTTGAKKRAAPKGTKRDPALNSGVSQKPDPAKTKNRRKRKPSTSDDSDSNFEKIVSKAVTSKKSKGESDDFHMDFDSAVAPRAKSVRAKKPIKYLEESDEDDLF
# Summary of the method: (§2)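 Supercoiled pBR322 (200 ng) with 1 unit human topo IIα, 30 min at 30 °C. Buffer: 10 mM Tris-HCl pH 7.9, 50 mM NaCl, 5 mM MgCl2, 1 mM EDTA, 1 mM ATP, 15 μg/mL BSA. Stopped with EDTA. 1% agarose gel at 25 V for 4 h in TAE, ethidium bromide stain, supercoiled DNA quantitated under UV.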
# T47D = experiment: Cytotoxicity against human T47D cells incubated from day 2 to day 4 by CCK8 assay; assay type: functional, cell-based; summary of the method: as §1
# HCT-15 = experiment: Cytotoxicity against human HCT15 cells incubated from day 2 to day 4 by CCK8 assay; assay type: functional, cell-based; summary of the method: as §1
# [2] = biological target: T1, DNA topoisomerase 1 (Homo sapiens) (UniProt P11387); experiment: Inhibition of human recombinant DNA topoisomerse 1 using pBR322 as substrate assessed as inhibition of conversion of supercoiled pBR322 to relaxed form at 20 uM after 30 mins by ethidium bromide staining-based electrophoresis analysis
# T1 sequence (whole entry): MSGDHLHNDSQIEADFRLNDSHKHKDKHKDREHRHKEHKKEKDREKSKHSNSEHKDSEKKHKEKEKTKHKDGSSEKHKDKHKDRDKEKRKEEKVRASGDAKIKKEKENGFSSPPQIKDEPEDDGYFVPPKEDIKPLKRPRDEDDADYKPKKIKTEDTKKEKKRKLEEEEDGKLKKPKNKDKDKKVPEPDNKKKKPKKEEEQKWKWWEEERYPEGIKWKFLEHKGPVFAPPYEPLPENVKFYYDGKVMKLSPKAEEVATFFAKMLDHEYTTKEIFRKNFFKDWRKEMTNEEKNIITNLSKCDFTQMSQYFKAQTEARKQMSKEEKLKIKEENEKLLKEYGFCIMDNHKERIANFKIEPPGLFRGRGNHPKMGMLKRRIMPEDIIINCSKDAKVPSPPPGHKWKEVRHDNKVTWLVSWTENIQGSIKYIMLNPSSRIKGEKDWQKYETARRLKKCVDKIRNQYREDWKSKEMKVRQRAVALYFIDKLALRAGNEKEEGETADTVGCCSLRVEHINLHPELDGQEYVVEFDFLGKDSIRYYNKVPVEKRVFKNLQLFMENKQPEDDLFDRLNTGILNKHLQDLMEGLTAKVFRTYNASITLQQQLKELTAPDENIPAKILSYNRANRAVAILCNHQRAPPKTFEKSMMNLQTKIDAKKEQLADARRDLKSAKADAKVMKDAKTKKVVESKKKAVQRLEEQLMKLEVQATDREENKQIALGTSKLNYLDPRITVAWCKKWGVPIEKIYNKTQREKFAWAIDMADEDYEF
# Summary of the method: (§3)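 Relaxation of supercoiled pBR322 (100 ng) by 1 unit recombinant human topo I. Run at 37 °C for 30 min in 10 mM Tris-HCl pH 7.9, 150 mM NaCl, 0.1% BSA, 1 mM spermidine, 5% glycerol. Compounds from 20 mM DMSO stocks. Stopped with sarcosyl, then 1% agarose gel at 15 V for 7 h in TAE. Ethidium bromide stain, UV imaging, bands quantitated.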
# [3] = biological target: DNA topoisomerase 2-alpha (Homo sapiens) (UniProt P11388); experiment: Inhibition of human recombinant DNA topoisomerse 2 alpha using pBR322 as substrate assessed as inhibition of conversion of supercoiled pBR322 to relaxed form at 20 uM after 30 mins by ethidium bromide staining-based electrophoresis analysis; summary of the method: as §2
# DU-145 = experiment: Cytotoxicity against human DU145 cells incubated from day 2 to day 4 by CCK8 assay; assay type: functional, cell-based; summary of the method: as §1
# [4] = biological target: T1, DNA topoisomerase 1 (Homo sapiens); experiment: Inhibition of human recombinant DNA topoisomerse 1 using pBR322 as substrate assessed as inhibition of conversion of supercoiled pBR322 to relaxed form at 100 uM after 30 mins by ethidium bromide staining-based electrophoresis analysis; summary of the method: as §3
inhibition [1],inhibition [2],inhibition [3],inhibition [4],Structure (SMILES),IC50 (HeLa),IC50 (T47D),IC50 (HCT-15),IC50 (DU-145)
72.2%,0%,32%,55.6%,Oc1cccc(-c2cc(-c3cccs3)c3c(n2)-c2ccccc2C3)c1,1.47 µM,4.07 µM,2.32 µM,4.38 µM
–,–,–,3.3%,c1ccc(-c2cc(-c3ccncc3)c3c(n2)-c2ccccc2C3)cc1,> 50 µM,> 50 µM,> 50 µM,> 50 µM
11.7%,2.4%,–,58.3%,Oc1ccccc1-c1cc(-c2ccco2)c2c(n1)-c1ccccc1C2,> 50 µM,> 50 µM,> 50 µM,> 50 µM
16.7%,–,–,3.4%,c1ccc(-c2cc(-c3ccsc3)c3c(n2)-c2ccccc2C3)cc1,29.8 µM,> 50 µM,31.4 µM,1.62 µM
–,–,–,–,COc1cccc2c1C(=O)c1c(O)c3c(c(O)c1C2=O)C[C@@](O)(C(=O)CO)C[C@@H]3O[C@H]1C[C@H](N)[C@H](O)[C@H](C)O1 [DOXORUBICIN HYDROCHLORIDE],–,–,–,1.02 µM
44.5%,8.7%,25.9%,73%,c1ccc(-c2cc(-c3ccco3)c3c(n2)-c2ccccc2C3)cc1,1.42 µM,10.6 µM,11.2 µM,5 µM
3.5%,3.8%,–,70.9%,Oc1ccccc1-c1cc(-c2cccnc2)c2c(n1)-c1ccccc1C2,> 50 µM,> 50 µM,> 50 µM,> 50 µM
36.9%,0%,0%,90.1%,Oc1ccc(-c2cc(-c3ccsc3)c3c(n2)-c2ccccc2C3)cc1,> 50 µM,> 50 µM,> 50 µM,> 50 µM
9.1%,4.9%,–,52.8%,Oc1ccccc1-c1cc(-c2ccccn2)c2c(n1)-c1ccccc1C2,> 50 µM,> 50 µM,> 50 µM,> 50 µM
40.1%,0%,21.4%,69.1%,Oc1ccc(-c2cc(-c3cccs3)c3c(n2)-c2ccccc2C3)cc1,> 50 µM,> 50 µM,> 50 µM,> 50 µM
18.2%,4.7%,–,61.2%,Oc1ccc(-c2cc(-c3ccccn3)c3c(n2)-c2ccccc2C3)cc1,> 50 µM,> 50 µM,> 50 µM,> 50 µM
78.2%,5.5%,44.5%,59.7%,Oc1cccc(-c2cc(-c3ccco3)c3c(n2)-c2ccccc2C3)c1,3.66 µM,6.74 µM,1.59 µM,4.38 µM
–,–,–,4.1%,c1ccc(-c2cc(-c3cccnc3)c3c(n2)-c2ccccc2C3)cc1,> 50 µM,> 50 µM,> 50 µM,> 50 µM
50.6%,1.7%,30.6%,68.5%,Oc1cccc(-c2cc(-c3cccnc3)c3c(n2)-c2ccccc2C3)c1,4.67 µM,> 50 µM,> 50 µM,> 50 µM
56.2%,0%,19.3%,69.2%,Oc1cccc(-c2cc(-c3ccoc3)c3c(n2)-c2ccccc2C3)c1,0.94 µM,> 50 µM,> 50 µM,28.9 µM
19.6%,–,15.1%,0%,c1ccc(-c2cc(-c3ccoc3)c3c(n2)-c2ccccc2C3)cc1,23.8 µM,35.3 µM,1.52 µM,46.5 µM
16.4%,–,–,3.6%,c1ccc(-c2cc(-c3ccccn3)c3c(n2)-c2ccccc2C3)cc1,18.7 µM,44.5 µM,> 50 µM,13.2 µM
48.5%,–,19.7%,5.9%,Oc1cccc(-c2cc(-c3ccccn3)c3c(n2)-c2ccccc2C3)c1,3.09 µM,> 50 µM,> 50 µM,> 50 µM
28.3%,2.4%,–,59.7%,Oc1ccc(-c2cc(-c3cccnc3)c3c(n2)-c2ccccc2C3)cc1,> 50 µM,> 50 µM,> 50 µM,> 50 µM
–,–,–,–,COc1cc([C@@H]2c3cc4c(cc3[C@@H](O[C@@H]3O[C@@H]5CO[C@@H](C)O[C@H]5[C@H](O)[C@H]3O)[C@H]3COC(=O)[C@H]23)OCO4)cc(OC)c1O [ETOPOSIDE],–,0.7 µM,–,–
27.1%,0.7%,–,72.4%,Oc1ccc(-c2cc(-c3ccncc3)c3c(n2)-c2ccccc2C3)cc1,> 50 µM,> 50 µM,> 50 µM,> 50 µM
51.7%,0.5%,39.2%,50.6%,Oc1ccccc1-c1cc(-c2ccoc2)c2c(n1)-c1ccccc1C2,> 50 µM,> 50 µM,> 50 µM,> 50 µM
16.8%,–,–,3.7%,c1ccc(-c2cc(-c3cccs3)c3c(n2)-c2ccccc2C3)cc1,30.8 µM,26.7 µM,> 50 µM,9.34 µM
59.9%,2.7%,44.2%,54.8%,Oc1ccc(-c2cc(-c3ccco3)c3c(n2)-c2ccccc2C3)cc1,> 50 µM,> 50 µM,> 50 µM,> 50 µM
5.1%,2.3%,–,68.7%,Oc1ccccc1-c1cc(-c2ccncc2)c2c(n1)-c1ccccc1C2,> 50 µM,> 50 µM,> 50 µM,39.6 µM
46.8%,0%,23.2%,87.8%,Oc1ccccc1-c1cc(-c2ccsc2)c2c(n1)-c1ccccc1C2,> 50 µM,> 50 µM,> 50 µM,36.5 µM
–,–,–,–,CC[C@@]1(O)C(=O)OCc2c1cc1n(c2=O)Cc2cc3ccccc3nc2-1 [CAMPTOTHECIN],0.41 µM,0.31 µM,0.52 µM,–
40.4%,0%,36.9%,63.5%,Oc1ccc(-c2cc(-c3ccoc3)c3c(n2)-c2ccccc2C3)cc1,> 50 µM,> 50 µM,> 50 µM,> 50 µM
77.2%,0%,37%,76.9%,Oc1cccc(-c2cc(-c3ccsc3)c3c(n2)-c2ccccc2C3)c1,1.74 µM,0.94 µM,6.73 µM,2.3 µM
8.4%,1.5%,–,49.8%,Oc1cccc(-c2cc(-c3ccncc3)c3c(n2)-c2ccccc2C3)c1,> 50 µM,> 50 µM,> 50 µM,> 50 µM
